What was measured:
Lymphocyte [1] = assay: Genotoxicity in human lymphocytes at 0.5 to 355 ug/mL after 3 hrs in presence of rat liver S9 fraction by micronucleus assay; type: toxicity, cell-based; details: s9, 3 h
Salmonella typhimurium [2] = assay: Genotoxicity in Salmonella typhimurium TA100 assessed as number of revertants per plate at 150 ug/plate in presence of rat liver S9 fraction by Ames test (reference value: 141 +/- 1); type: toxicity; details: salmonella enterica subsp. enterica serovar typhimurium
Rattus norvegicus [3] = assay: Genotoxicity in rat assessed as micronucleated polychromatic erythrocytes in bone marrow at 1000 mg/kg administered via oral gavage measured after 24 hrs post dose by micronucleus assay (reference value: 0.07 +/- 0.05%); type: toxicity, organism-based; details: in vivo
Salmonella typhimurium [4] = assay: Genotoxicity in Salmonella typhimurium TA1537 assessed as number of revertants per plate at 1500 ug/plate in presence of rat liver S9 fraction by Ames test (reference value: 11 +/- 4); type: toxicity; details: salmonella enterica subsp. enterica serovar typhimurium
Salmonella typhimurium [5] = assay: Genotoxicity in Salmonella typhimurium TA100 assessed as number of revertants per plate at 1500 ug/plate in absence of rat liver S9 fraction by Ames test (reference value: 154 +/- 9); type: toxicity; details: salmonella enterica subsp. enterica serovar typhimurium
Salmonella typhimurium [6] = assay: Genotoxicity in Salmonella typhimurium TA1535 assessed as number of revertants per plate at 500 ug/plate in absence of rat liver S9 fraction by Ames test (reference value: 10 +/- 3); type: toxicity; details: salmonella enterica subsp. enterica serovar typhimurium
Lymphocyte [7] = assay: Genotoxicity in human lymphocytes assessed as increase in frequency of micronucleated cells at 160 ug/mL after 3 hrs in presence of rat liver S9 fraction by micronucleus assay (reference value: 0.63%); type: toxicity, cell-based; details: s9, 3 h
Lymphocyte [8] = assay: Genotoxicity in human lymphocytes assessed as replication index at 80 ug/mL after 3 hrs in absence of rat liver S9 fraction by micronucleus assay relative to control; type: toxicity, cell-based
Summary of the method: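 Human lymphocytes exposed for 3 h with or without rat liver S9, or 28 h without S9, with 1% DMSO as vehicle control. Replication index = (binucleated + 2 × multinucleated cells)/total cells. Cytotoxicity (%) = 100 − (RI treated/RI vehicle) × 100.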

Plasmodium falciparum [9] = assay: Antimalarial activity against intraerythrocytic stage of Plasmodium falciparum assessed as time required to clear 99.9% of initial parasite population at 100 times IC50 preincubated for 24 hrs followed by [3H]-hypoxanthine addition measured after 24 hrs by scintillation counting method; type: functional
Summary of the method: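 In vitro P. falciparum parasite reduction ratio assay run at 10×, 30× and 100× IC50. Derived parameters: lag phase (time to maximal killing), PRR (parasites killed per life cycle) and PCT99.9% (time to clear 99.9% of the initial parasite population).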

[10] = Terminal half life in Sprague-Dawley rat at 5 mg/kg, iv by HPLC/MS analysis; type: ADME, organism-based; details: in vivo, read-out: beta t1/2 (converted)
Salmonella typhimurium [11] = assay: Genotoxicity in Salmonella typhimurium TA1535 assessed as number of revertants per plate at 15 ug/plate in absence of rat liver S9 fraction by Ames test (reference value: 10 +/- 3); type: toxicity; details: salmonella enterica subsp. enterica serovar typhimurium
Rattus norvegicus [12] = assay: Genotoxicity in rat assessed as change in polychromatic erythrocytes in bone marrow at 1000 mg/kg administered via oral gavage measured after 24 hrs post dose by micronucleus assay relative to control; type: toxicity, organism-based; details: in vivo
Plasmodium falciparum [13] = assay: Antimalarial activity against Plasmodium falciparum FCB infected in human erythrocytes assessed as reduction in [3H]-hypoxanthine incorporation preincubated for 24 hrs followed by [3H]-hypoxanthine addition measured after 24 hrs by scintillation counting method; type: functional, cell-based
Salmonella typhimurium [14] = assay: Genotoxicity in Salmonella typhimurium TA100 assessed as number of revertants per plate at 1500 ug/plate in presence of rat liver S9 fraction by Ames test (reference value: 141 +/- 1); type: toxicity; details: salmonella enterica subsp. enterica serovar typhimurium
Salmonella typhimurium [15] = assay: Genotoxicity in Salmonella typhimurium TA100 assessed as number of revertants per plate at 15 ug/plate in presence of rat liver S9 fraction by Ames test (reference value: 141 +/- 1); type: toxicity; details: salmonella enterica subsp. enterica serovar typhimurium
Salmonella typhimurium [16] = assay: Genotoxicity in Salmonella typhimurium TA1535 assessed as number of revertants per plate at 5000 ug/plate in presence of rat liver S9 fraction by Ames test (reference value: 10); type: toxicity; details: salmonella enterica subsp. enterica serovar typhimurium
Salmonella typhimurium [17] = assay: Genotoxicity in Salmonella typhimurium TA98 assessed as number of revertants per plate at 15 ug/plate in absence of rat liver S9 fraction by Ames test (reference value: 14 +/- 6); type: toxicity; details: salmonella enterica subsp. enterica serovar typhimurium
Escherichia coli = assay: Genotoxicity in Escherichia coli WP2uvrA assessed as number of revertants per plate at 15 ug/plate in absence of rat liver S9 fraction by Ames test (reference value: 45 +/- 9); type: toxicity
Salmonella typhimurium [18] = assay: Genotoxicity in Salmonella typhimurium TA98 assessed as number of revertants per plate at 5000 ug/plate in absence of rat liver S9 fraction by Ames test (reference value: 14 +/- 6); type: toxicity; details: salmonella enterica subsp. enterica serovar typhimurium
[19] = Clearance in Sprague-Dawley rat at 5 mg/kg, iv by HPLC/MS analysis; type: ADME, organism-based; details: in vivo
Summary of the method: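 Female CD-1 mice, male SD rats and beagle dogs received 5 mg/kg either iv or by oral gavage. Vehicle was PEG 300/propylene glycol/water (55/25/20, pH 6). Blood was sampled and drug measured by HPLC-MS/MS.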

Salmonella typhimurium [20] = assay: Genotoxicity in Salmonella typhimurium TA1535 assessed as number of revertants per plate at 50 ug/plate in presence of rat liver S9 fraction by Ames test (reference value: 10); type: toxicity; details: salmonella enterica subsp. enterica serovar typhimurium
Salmonella typhimurium [21] = assay: Genotoxicity in Salmonella typhimurium TA98 assessed as number of revertants per plate at 1.5 ug/plate in absence of rat liver S9 fraction by Ames test (reference value: 14 +/- 6); type: toxicity; details: salmonella enterica subsp. enterica serovar typhimurium
Lymphocyte [22] = assay: Genotoxicity in human lymphocytes assessed as increase in frequency of micronucleated cells at 40 ug/mL after 28 hrs in absence of rat liver S9 fraction by micronucleus assay (reference value: 0.74%); type: toxicity, cell-based
Plasmodium berghei [23] = assay: Antimalarial activity against Plasmodium berghei infected in Swiss Webster mouse assessed as mouse survival rate at 1.1 mg/kg administered once daily via oral gavage for 4 consecutive days beginning 1 hr after infection measured on day 4 post infection relative to control; type: functional
Summary of the method: (§1)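 Mice given an intraperitoneal injection of P. berghei-infected erythrocytes taken from a previously infected animal. Oral dosing once daily for 4 consecutive days, starting 1 h after infection. Vehicle: polyethylene glycol 300/propylene glycol/water (weight ratio 55/25/20). Percent survival recorded daily from day 4 to day 20. Chloroquine 30 mg/kg and vehicle-only groups served as controls.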

Plasmodium berghei [24] = assay: Antimalarial activity against Plasmodium berghei infected in Swiss Webster mouse assessed as mouse survival rate at 11 mg/kg administered once daily via oral gavage for 4 consecutive days beginning 1 hr after infection measured on day 13 post infection relative to control; type: functional; summary of the method: as §1
Plasmodium berghei [25] = assay: Antimalarial activity against Plasmodium berghei infected in Swiss Webster mouse assessed as mouse survival rate at 11 mg/kg administered once daily via oral gavage for 4 consecutive days beginning 1 hr after infection measured on day 12 post infection relative to control; type: functional; summary of the method: as §1
Plasmodium berghei [26] = assay: Antimalarial activity against Plasmodium berghei infected in Swiss Webster mouse assessed as mouse survival rate at 3 mg/kg administered once daily via oral gavage for 4 consecutive days beginning 1 hr after infection measured on day 7 post infection relative to control; type: functional
Summary of the method: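 P. berghei-infected erythrocytes taken from a previously infected mouse were injected intraperitoneally. Oral dosing, once daily for 4 consecutive days, began 1 h after infection, in polyethylene glycol 300/propylene glycol/water (55/25/20 by weight). Chloroquine at 30 mg/kg was the positive control, with a vehicle-only group. Percent survival was recorded daily from day 4 to day 20.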

Question: Which Activity (Lymphocyte [1]) does the source give for `Cc1c(Oc2cnc(C(=O)NCCO)cn2)ccc2c1B(O)OC2` here?
Answer: Non-Toxic

Question: Which results are given for `Cc1c(Oc2cnc(C(=O)N3CC(C)(O)C3)cn2)ccc2c1B(O)OC2`?
Answer: Activity (Salmonella typhimurium [2]): 154; Activity (Rattus norvegicus [3]): 0.08%; Activity (Salmonella typhimurium [4]): 8; Activity (Salmonella typhimurium [5]): 133; Activity (Salmonella typhimurium [6]): 5; Activity (Lymphocyte [7]): 0.5%; Activity (Lymphocyte [8]): 3%; T99.9% (Plasmodium falciparum [9]): 30 h; half-life [10]: 4.6 h; Activity (Salmonella typhimurium [11]): 13; Activity (Rattus norvegicus [12]): 0%; IC50 (Plasmodium falciparum [13]): 66 nM; Activity (Salmonella typhimurium [14]): 144; Activity (Salmonella typhimurium [15]): 149; Activity (Salmonella typhimurium [16]): 6; Activity (Salmonella typhimurium [17]): 15; Activity (Escherichia coli): 41; Activity (Salmonella typhimurium [18]): 9; clearance [19]: 3.88 mL/min/kg; Activity (Salmonella typhimurium [20]): 11; Activity (Salmonella typhimurium [21]): 15; Activity (Lymphocyte [22]): 1.18%

Question: Which survival at 1.1 mg/kg (Plasmodium berghei [23]) does the source give for `Cc1c(Oc2cnc(C(=O)N3CC(O)(C(F)(F)F)C3)cn2)ccc2c1B(O)OC2` here?
Answer: 100%

Question: What does the source list for `Cc1c(Oc2cnc(C(=O)N3CC(O)(C(C)C)C3)cn2)ccc2c1B(O)OC2`?
Answer: survival at 11 mg/kg (Plasmodium berghei [24]): 20%; survival at 11 mg/kg (Plasmodium berghei [25]): 20%; survival at 1.1 mg/kg (Plasmodium berghei [23]): 100%

Question: For `Cc1c(Oc2cnc(C(=O)NC(C)CO)cn2)ccc2c1B(O)OC2` (stereo not drawn), which survival at 3 mg/kg (Plasmodium berghei [26]) is on record?
Answer: 60%

Source: ChEMBL document CHEMBL4038305, “Benzoxaborole Antimalarial Agents. Part 5. Lead Optimization of Novel Amide Pyrazinyloxy Benzoxaboroles and Identification of a Preclinical Candidate” (J Med Chem, 2017)
